Assay results published in ChEMBL document CHEMBL1138910, “Racemic and chiral sulfoxides as potential prodrugs of 4-pyrone COX-2 inhibitors” (Bioorg Med Chem Lett, 2006).
pIC50: −log10 of the molar value. Converted amounts (≈) assume the structure as drawn.

Tests used:
Rattus norvegicus [1] = assay: Ratio AUC for prodrug to the parent compound in Wistar rat at 1 mg/kg, po; assay type: ADME, organism-based; design: dose 1 mg/kg, route oral; conditions: in vivo
[2] = AUC in Wistar rat at 1 mg/kg, po; assay type: ADME, organism-based; design: dose 1 mg/kg, route oral; conditions: plasma
[3] = Cmax in Wistar rat at 1 mg/kg, po; assay type: ADME, organism-based; design: dose 1 mg/kg, route oral; conditions: in vivo
[4] = Metabolic stability in human liver microsomes at 5 uM after 30 min […]; assay type: ADME, Microsome; conditions: in the assay text read “37 degC” for “30 degC”, read-out: Stability
Rattus norvegicus [5] = assay: Tmax in Wistar rat after administration as its prodrug at 1 mg/kg, po; assay type: ADME, organism-based; design: dose 1 mg/kg, route oral; conditions: in vivo
Rattus norvegicus [6] = assay: Cmax in Wistar rat after administration as its prodrug at 1 mg/kg, po; assay type: ADME, organism-based; design: dose 1 mg/kg, route oral; conditions: in vivo
[7] = Solubility in simulated gastric fluid at pH 1.8, 37 degC after 24 hrs; assay type: physicochemical
[8] = Metabolic stability in rat liver microsomes at 5 uM after 30 min […]; assay type: ADME, Microsome; conditions: in the assay text read “37 degC” for “30 degC”, read-out: Stability
Rattus norvegicus [9] = species: Rattus norvegicus; assay: Inhibition of yeast-induced pyresis in Wistar rat; assay type: functional
Method in brief: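 Yeast-induced pyresis in rats, an acute therapeutic protocol with a single oral dose. Temperature was measured at 1 h intervals from 1 to 5 h after dosing. ED50 was derived from four doses with six to eight animals per group.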

[10] = Solubility in PBS at pH 7.2, 37 degC after 24 hrs; assay type: physicochemical
Rattus norvegicus [11] = assay: AUC in Wistar rat after administration as its prodrug at 1 mg/kg, po; assay type: ADME, organism-based, Plasma; design: dose 1 mg/kg, route oral; conditions: in vivo
[12] = Tmax in Wistar rat at 1 mg/kg, po; assay type: ADME, organism-based; design: dose 1 mg/kg, route oral; conditions: in vivo
Rattus norvegicus [13] = assay: Inhibition of adjuvant-induced arthritis in Wistar rat at 0.01 mg/kg, po; assay type: functional
Method in brief: (§1)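 Adjuvant-induced arthritis in male Wistar rats run as a therapeutic protocol. Compounds were given orally once daily for 7 days, starting on day 14 after arthritis induction. Paw edema was measured 24 h after the last dose. Results are reported as ED50 from four doses (six to eight animals per group) or as % inhibition at the stated dose.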

Rattus norvegicus [14] = assay: Inhibition of adjuvant-induced arthritis in Wistar rat at 0.1 mg/kg, po; assay type: functional; method in brief: as §1
[15] = biological target: T1, Prostaglandin G/H synthase 2 (Homo sapiens, UniProt P35354); assay: Inhibition of COX2 in human whole blood; assay type: tissue-based
T1 sequence (P35354 whole entry): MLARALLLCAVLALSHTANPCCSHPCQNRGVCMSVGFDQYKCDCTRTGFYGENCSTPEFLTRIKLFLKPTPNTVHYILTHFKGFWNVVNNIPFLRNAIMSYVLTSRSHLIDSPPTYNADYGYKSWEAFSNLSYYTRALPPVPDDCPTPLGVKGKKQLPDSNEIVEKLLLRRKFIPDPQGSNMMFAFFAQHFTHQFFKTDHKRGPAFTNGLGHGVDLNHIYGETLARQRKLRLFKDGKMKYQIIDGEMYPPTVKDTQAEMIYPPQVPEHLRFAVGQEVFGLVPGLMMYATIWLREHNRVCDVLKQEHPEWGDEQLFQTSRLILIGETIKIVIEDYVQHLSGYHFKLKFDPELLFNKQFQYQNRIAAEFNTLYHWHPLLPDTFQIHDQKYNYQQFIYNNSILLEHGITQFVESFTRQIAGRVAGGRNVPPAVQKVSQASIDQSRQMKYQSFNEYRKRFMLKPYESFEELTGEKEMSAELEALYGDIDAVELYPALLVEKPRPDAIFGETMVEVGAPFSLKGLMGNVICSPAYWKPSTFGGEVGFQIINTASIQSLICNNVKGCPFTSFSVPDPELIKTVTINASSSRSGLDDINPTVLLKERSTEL

Rattus norvegicus [16] = assay: Activity against adjuvant-induced arthritis in po dosed Wistar rat; assay type: functional, organism-based; method in brief: as §1

SMILES	remaining at 0.5 h, 5 µM [4] [%]	solubility at 24 h [7] [µg/mL]	remaining at 0.5 h, 5 µM [8] [%]	ED50 (Rattus norvegicus [9]) [mg/kg]	solubility at 24 h [10] [µg/mL]	pIC50 [15]	other results
Cc1cc(=O)c(Oc2ccc(Br)cc2F)c(-c2ccc(S(C)(=O)=O)cc2)o1	12	4 (≈ 8.82 µM)	34	3.2	1 (≈ 2.21 µM)		Ratio AUC (Rattus norvegicus [1]): 28; AUC [2]: 1270 ng·h/mL; Cmax [3]: 177 ng/mL; Tmax (Rattus norvegicus [5]): 1.5 h; Cmax (Rattus norvegicus [6]): 243 ng/mL; AUC (Rattus norvegicus [11]): 1125 ng·h/mL; Tmax [12]: 132 min; inhibition in vivo at 0.01 mg/kg (Rattus norvegicus [13]): 60%
Cc1cc(=O)c(Oc2ccc(F)cc2F)c(-c2ccc(S(C)(=O)=O)cc2)o1	2	9 (≈ 22.9 µM)	26	0.7	7 (≈ 17.8 µM)		inhibition in vivo at 0.1 mg/kg (Rattus norvegicus [14]): 68%; Ratio AUC (Rattus norvegicus [1]): 14; AUC [2]: 9220 ng·h/mL; Cmax [3]: 1510 ng/mL; Tmax (Rattus norvegicus [5]): 2.3 h; Cmax (Rattus norvegicus [6]): 2959 ng/mL; AUC (Rattus norvegicus [11]): 18646 ng·h/mL; Tmax [12]: 60 min
Cc1cc(=O)c(Oc2ccc(Cl)cc2F)c(-c2ccc([S@+](C)[O-])cc2)o1	41		67				
Cc1cc(=O)c(Oc2ccc(Br)cc2F)c(-c2ccc([S@+](C)[O-])cc2)o1	42		80			6.70	
Cc1cc(=O)c(Oc2ccc(Cl)cc2F)c(-c2ccc([S@@+](C)[O-])cc2)o1	48		87				
Cc1cc(=O)c(Oc2ccc(Br)cc2F)c(-c2ccc([S@@+](C)[O-])cc2)o1	62		93			5.80	
Cc1cc(=O)c(Oc2ccc(F)cc2F)c(-c2ccc([S@+](C)[O-])cc2)o1	17		38			6.57	
Cc1cc(=O)c(Oc2ccc(F)cc2F)c(-c2ccc([S+](C)[O-])cc2)o1 (configuration not stated)	24	527 (≈ 1400 µM)	54	1.3	150 (≈ 399 µM)	6.04	inhibition in vivo at 0.1 mg/kg (Rattus norvegicus [14]): 59%; AUC [2]: 1310 ng·h/mL; Cmax [3]: 1310 ng/mL; Tmax [12]: 18 min
Cc1cc(=O)c(Oc2ccc(Cl)cc2F)c(-c2ccc([S+](C)[O-])cc2)o1 (configuration not stated)	57	70 (≈ 178 µM)	86	2.3	37 (≈ 94.2 µM)		inhibition in vivo at 0.1 mg/kg (Rattus norvegicus [14]): 56%
Cc1cc(=O)c(Oc2ccc(Br)cc2F)c(-c2ccc([S+](C)[O-])cc2)o1 (configuration not stated)	64	31 (≈ 70.9 µM)	77	2.8	15 (≈ 34.3 µM)		AUC [2]: 43 ng·h/mL; Cmax [3]: 37 ng/mL; Tmax [12]: 18 min; inhibition in vivo at 0.01 mg/kg (Rattus norvegicus [13]): 58%
Cc1cc(=O)c(Oc2ccc(F)cc2F)c(-c2ccc([S@@+](C)[O-])cc2)o1	20		55			5.68	
Cc1cc(=O)c(Oc2ccc(Cl)cc2F)c(-c2ccc(S(C)(=O)=O)cc2)o1	6	18 (≈ 44 µM)	27	0.8	5 (≈ 12.2 µM)		inhibition in vivo at 0.1 mg/kg (Rattus norvegicus [14]): 63%
Cc1ccc(-c2ncc(Cl)cc2-c2ccc(S(C)(=O)=O)cc2)cn1 [ETORICOXIB]				1			EC50 (Rattus norvegicus [16]): 0.44 mg/kg
CS(=O)(=O)c1ccc(C2=C(c3ccccc3)C(=O)OC2)cc1 [ROFECOXIB]				0.9			EC50 (Rattus norvegicus [16]): 0.3 mg/kg
